Measurements published in ChEMBL document CHEMBL3120099, “Novel S1P(1) receptor agonists--part 2: from bicyclo[3.1.0]hexane-fused thiophenes to isobutyl substituted thiophenes” (J Med Chem, 2014).

What follows are compounds tested on Rattus norvegicus (assay: Lymphopenic activity in Wistar rat assessed as reduction in blood lymphocyte count at 3 mg/kg, po after 24 hrs).
Type: functional
Design: scale not given: the % may be the effect or the level left
Method in brief: (§1)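 Normotensive male Wistar rats given 1–10 mg/kg by gavage in 5% DMSO/7.5% succinylated gelatin. Blood taken before and 3, 6 and 24 h after dosing, with later times for some compounds. Lymphocytes counted by hematology analyzer. % LC change calculated per animal relative to the predose value (=100%). Mean ± SEM.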

Compound | Activity [%]
Cc1cc(-c2noc(-c3scc(CC(C)C)c3C)n2)cc(C)c1OCC(O)CNC(=O)CO (racemic) | -27

What follows are compounds tested on Rattus norvegicus (assay: Lymphopenic activity in Wistar rat assessed as reduction in blood lymphocyte count at 10 mg/kg, po after 3 hrs).
Type: functional
Design: scale not given: the % may be the effect or the level left
Method in brief: as §1

Compound | Activity [%]
Cc1cc(-c2noc(-c3scc(CC(C)C)c3C)n2)cc(C)c1OCC(O)CNC(=O)CO (racemic) | -72

These compounds were tested on Rattus norvegicus (assay: Lymphopenic activity in Wistar rat assessed as reduction in blood lymphocyte count at 10 mg/kg, po after 24 hrs).
Type: functional
Method in brief: as §1

Compound | % change in blood lymphocyte count from predose [%]
Cc1cc(-c2noc(-c3scc(CC(C)C)c3C)n2)cc(C)c1OCC(O)CNC(=O)CO (racemic) | -80

The compounds below were run on Rattus norvegicus (assay: Lymphopenic activity in Wistar rat assessed as reduction in blood lymphocyte count at 10 mg/kg, po after 6 hrs).
Type: functional
Design: scale not given: the % may be the effect or the level left
Method in brief: as §1

Compound | Activity [%]
Cc1cc(-c2noc(-c3scc(CC(C)C)c3C)n2)cc(C)c1OCC(O)CNC(=O)CO (racemic) | -79

The compounds below were run against Sphingosine 1-phosphate receptor 1 (Homo sapiens, UniProt P21453) (assay: Agonist activity at human recombinant S1P1 receptor expressed in CHO cells assessed as membrane-bound 35S-GTPgammaS incubated 30 mins prior to substrate addition measured after 1 hr by topcount scintillation counting analysis).
Type: functional, cell-based

Sphingosine 1-phosphate receptor 1, sequence (P21453 whole entry): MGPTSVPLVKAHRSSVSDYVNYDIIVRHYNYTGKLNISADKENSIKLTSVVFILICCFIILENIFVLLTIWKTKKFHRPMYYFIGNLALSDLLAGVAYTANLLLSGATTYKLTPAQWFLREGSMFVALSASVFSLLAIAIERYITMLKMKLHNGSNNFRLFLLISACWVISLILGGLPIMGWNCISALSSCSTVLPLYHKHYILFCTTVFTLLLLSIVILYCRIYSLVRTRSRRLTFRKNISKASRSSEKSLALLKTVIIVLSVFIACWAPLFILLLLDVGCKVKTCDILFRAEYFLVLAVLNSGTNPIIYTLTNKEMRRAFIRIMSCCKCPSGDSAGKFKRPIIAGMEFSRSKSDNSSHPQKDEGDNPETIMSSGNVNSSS

EC50 [nM] | Compound
1.5 | Cc1cc(-c2noc(-c3scc(CC(C)C)c3C)n2)cc(C)c1OCC(O)CNC(=O)CO (racemic)

What follows are compounds tested on Rattus norvegicus (assay: Lymphopenic activity in Wistar rat assessed as reduction in blood lymphocyte count at 3 mg/kg, po after 3 hrs).
Type: functional
Design: scale not given: the % may be the effect or the level left
Method in brief: as §1

Compound | Activity [%]
Cc1cc(-c2noc(-c3scc(CC(C)C)c3C)n2)cc(C)c1OCC(O)CNC(=O)CO (racemic) | -67

The compounds below were run against Sphingosine 1-phosphate receptor 3 (Homo sapiens, UniProt Q99500) (assay: Agonist activity at human recombinant S1P3 receptor expressed in CHO cells assessed as membrane-bound 35S-GTPgammaS incubated 30 mins prior to substrate addition measured after 1 hr by topcount scintillation counting analysis).
Type: functional, cell-based

Sphingosine 1-phosphate receptor 3, sequence (Q99500 whole entry): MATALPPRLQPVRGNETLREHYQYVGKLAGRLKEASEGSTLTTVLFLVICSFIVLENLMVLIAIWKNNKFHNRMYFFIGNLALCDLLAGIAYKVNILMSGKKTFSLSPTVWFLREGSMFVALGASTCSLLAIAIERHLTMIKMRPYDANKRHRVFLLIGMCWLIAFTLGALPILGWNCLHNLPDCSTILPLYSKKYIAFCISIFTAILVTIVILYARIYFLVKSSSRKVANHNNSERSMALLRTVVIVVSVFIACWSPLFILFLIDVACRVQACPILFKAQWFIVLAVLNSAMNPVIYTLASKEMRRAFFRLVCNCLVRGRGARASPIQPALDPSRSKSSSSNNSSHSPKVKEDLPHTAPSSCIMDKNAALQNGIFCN

EC50 [nM] | Compound
528 | Cc1cc(-c2noc(-c3scc(CC(C)C)c3C)n2)cc(C)c1OCC(O)CNC(=O)CO (racemic)

The compounds below were run on Rattus norvegicus (assay: Lymphopenic activity in Wistar rat assessed as reduction in blood lymphocyte count at 3 mg/kg, po after 6 hrs).
Type: functional
Design: scale not given: the % may be the effect or the level left
Method in brief: as §1

Compound | Activity [%]
Cc1cc(-c2noc(-c3scc(CC(C)C)c3C)n2)cc(C)c1OCC(O)CNC(=O)CO (racemic) | -79
